One block for each compound: values may come before it.
Experiments:
[1] = test system: Rattus norvegicus; assay: Toxicity in Wistar Han IGS rat assessed as foamy macrophage accumulation in lung at 500 mg/kg, po qd administered for 14 days; assay type: organism-based; conditions: in vivo, 336 h
Procedure, shortened: (§1)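 Wistar Han rats, daily oral dosing for 14 days (5/sex/dose) or 1 month (10/sex/dose); microscopic findings reported as incidence by sex, plus organ weights.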

[2] = test system: Canis familiaris; assay: Unbound Cmax in telemetered beagle dog at 75 mg/kg administered via oral gavage measured over 24 hrs; assay type: ADME, organism-based, Canis lupus familiaris; conditions: in vivo
Procedure, shortened: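 Telemetered Beagle dogs given oral doses, with blood pressure and heart rate monitored after dosing alongside plasma exposure.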

[3] = test system: Rattus norvegicus; assay: Toxicity in Wistar Han IGS rat assessed as gastric ulcer at 500 mg/kg, po qd administered for 14 days; assay type: organism-based; conditions: in vivo, 336 h; procedure, shortened: as §1
[4] = test system: Canis familiaris; assay: Toxicity in telemetered beagle dog assessed as increase in systolic blood pressure at 20 mg/kg, iv administered as single bolus dose over 2 mins; assay type: organism-based, Canis lupus familiaris; conditions: in vivo
[5] = Toxicity in po dosed beagle dog administered as qd for 14 days; assay type: organism-based, Canis lupus familiaris; conditions: in vivo
[6] = test system: Canis familiaris; assay: Toxicity in beagle dog at 75 mg/kg, po qd administered for 14 days; assay type: organism-based, Canis lupus familiaris; conditions: in vivo, 336 h
[7] = test system: Rattus norvegicus; assay: Unbound AUC in Wistar Han IGS rat at 10 mg/kg, po qd administered for 14 days; assay type: ADME, organism-based; conditions: in vivo, 336 h
Procedure, shortened: (§2)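 Wistar Han rats were dosed orally once daily for 14 days (exploratory, 5/sex/dose) or 1 month (toxicity, 10/sex/dose). Toxicokinetic satellite animals (3–4/sex/dose) were used, and steady-state systemic exposure is given as the mean of male and female values combined.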

[8] = test system: Rattus norvegicus; assay: In vivo inhibition of DGAT2 in Wistar Han IGS rat assessed as coverage of in vitro IC50 for rat DGAT2 at 100 mg/kg, po qd administered for 14 days; assay type: functional; design: scale not given: the % may be the effect or the level left
Procedure, shortened: (§3)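 Wistar Han rats, once-daily oral dosing for 14 days (exploratory, 5/sex/dose) or 1 month (10/sex/dose); toxicokinetics in 3–4/sex/dose with sexes combined; coverage is the average % above rat DGAT2 IC50 at steady state over the 24 h dosing interval.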

[9] = test system: Rattus norvegicus; assay: Unbound AUC in Wistar Han IGS rat at 60 mg/kg, po qd administered for 1 month; assay type: ADME, organism-based; conditions: in vivo; procedure, shortened: as §2
[10] = test system: Rattus norvegicus; assay: Toxicity in Wistar Han IGS rat at 10 mg/kg, po qd administered for 14 days; assay type: organism-based; conditions: in vivo, 336 h; procedure, shortened: as §1
[11] = test system: Rattus norvegicus; assay: In vivo inhibition of DGAT2 in Wistar Han IGS rat assessed as coverage of in vitro IC50 for rat DGAT2 at 30 mg/kg, po qd administered for 1 month; assay type: functional; design: scale not given: the % may be the effect or the level left; procedure, shortened: as §3
[12] = test system: Rattus norvegicus; assay: Unbound Cmax in Wistar Han IGS rat at 300 mg/kg, po qd administered for 1 month; assay type: ADME, organism-based; conditions: in vivo; procedure, shortened: as §2
[13] = test system: Canis familiaris; assay: In vivo inhibition of DGAT2 in beagle dog assessed as coverage of in vitro IC50 for dog DGAT2 at 300 mg/kg, po qd administered for 14 days; assay type: functional, Canis lupus familiaris; design: scale not given: the % may be the effect or the level left
Procedure, shortened: (§4)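 Beagle dogs, once-daily oral dosing for 14 days or 1 month; systemic exposure with sexes combined; coverage is the average % above dog DGAT2 IC50 at steady state over the 24 h dosing interval.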

[14] = test system: Canis familiaris; assay: Toxicity in beagle dog assessed as prolongation of QTc interval at 100 to 150 mg/kg, po qd administered for 25 days; assay type: organism-based, Canis lupus familiaris; conditions: in vivo, 600 h
[15] = test system: Rattus norvegicus; assay: Toxicity in Wistar Han IGS rat assessed as increase in heart weight at 60 to 300 mg/kg, po qd administered for 1 month; assay type: organism-based; conditions: in vivo; procedure, shortened: as §1
[16] = test system: Canis familiaris; assay: Toxicity in telemetered beagle dog assessed as increase in systolic pressure at 50 mg/kg administered via oral gavage measured during 4 hrs of post dosing; assay type: organism-based, Canis lupus familiaris; conditions: in vivo
[17] = test system: Canis familiaris; assay: Toxicity in telemetered beagle dog assessed as increase in heart rate at 50 mg/kg administered via oral gavage measured up to 9 hrs of post dosing; assay type: organism-based, Canis lupus familiaris; conditions: in vivo
[18] = Ratio of Cmax in beagle dog at 10 mg/kg, po qd administered for 1 month to IC50 for in vitro inhibition of dog DGAT2; assay type: organism-based, Canis lupus familiaris; conditions: in vivo
Procedure, shortened: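 One-month toxicity study in Beagle dogs with N = 2/sex/dose. Plasma exposure at each dose level was referenced to the dog DGAT2 enzymatic IC50, reported as the geometric mean of at least three replicates.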

[19] = test system: Canis familiaris; assay: In vivo inhibition of DGAT2 in beagle dog assessed as coverage of in vitro IC50 for dog DGAT2 at 3 mg/kg, po qd administered for 1 month; assay type: functional, Canis lupus familiaris; design: scale not given: the % may be the effect or the level left; procedure, shortened: as §4
[20] = Apparent intrinsic clearance in rat hepatocytes assessed per million cells; assay type: ADME, cell-based, Hepatocyte
[21] = Oral bioavailability in beagle dog at 5 mg/kg; assay type: ADME, organism-based, Canis lupus familiaris; conditions: in vivo
[22] = test system: Canis familiaris; assay: Toxicity in telemetered beagle dog assessed as emesis at 5 to 50 mg/kg administered via oral gavage measured within 4 hrs of dosing; assay type: organism-based, Canis lupus familiaris; conditions: in vivo
[23] = test system: Rattus norvegicus; assay: In vivo DGAT2 inhibition in po dosed sucrose-fed rat assessed as decrease in plasma triglyceride levels after 2 hrs; assay type: functional, organism-based
Procedure, shortened: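 Rats fed a high-sucrose diet, single oral dose of test article or vehicle; plasma TG measured in tail-vein blood 2 h post dose; n = 7–8 per group; results as percent change from vehicle group, one-way ANOVA with Dunnett's test.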

[24] = target: Cytochrome P450 3A4 (Homo sapiens, UniProt P08684); assay: Drug metabolism in human liver microsomes assessed as fraction of CYP3A4-mediated oxidative metabolism preincubated for 5 mins followed by addition of NADPH regenerating system and measured after 2.5 to 60 mins; assay type: ADME
Cytochrome P450 3A4, sequence (P08684 whole entry): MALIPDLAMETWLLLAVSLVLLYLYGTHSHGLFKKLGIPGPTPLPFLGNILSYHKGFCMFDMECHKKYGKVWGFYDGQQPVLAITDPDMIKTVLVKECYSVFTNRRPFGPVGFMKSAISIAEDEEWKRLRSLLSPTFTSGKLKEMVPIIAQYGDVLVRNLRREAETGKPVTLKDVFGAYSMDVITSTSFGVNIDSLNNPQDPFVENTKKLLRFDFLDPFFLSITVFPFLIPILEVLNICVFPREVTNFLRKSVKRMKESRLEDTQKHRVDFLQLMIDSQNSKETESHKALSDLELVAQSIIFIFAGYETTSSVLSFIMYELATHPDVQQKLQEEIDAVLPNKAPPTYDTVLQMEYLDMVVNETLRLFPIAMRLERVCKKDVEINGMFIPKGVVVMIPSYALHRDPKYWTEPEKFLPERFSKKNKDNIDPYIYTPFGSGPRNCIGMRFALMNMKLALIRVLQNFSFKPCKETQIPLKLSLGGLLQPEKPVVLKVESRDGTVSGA
Procedure, shortened: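 Fractions of metabolism attributed to CYP oxidation and UGT glucuronidation were derived from human liver microsomal incubations. For the glucuronidation arm, microsomes were supplemented with the UGT cofactor UDP-glucuronic acid.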

[25] = test system: Canis familiaris; assay: Unbound Cmax in beagle dog at 30 mg/kg, po qd administered for 1 month; assay type: ADME, organism-based, Canis lupus familiaris; conditions: in vivo
Procedure, shortened: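 One-month dog toxicity study with once-daily oral dosing. Toxicity groups were 2/sex/dose, and unbound peak exposure was taken from toxicokinetic sampling.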

[26] = Ratio of Cmax in telemetered beagle dog at 50 mg/kg administered via oral gavage measured over 24 hrs to IC50 for in vitro inhibition of dog DGAT2; assay type: organism-based, Canis lupus familiaris; conditions: in vivo
Procedure, shortened: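 Telemetered Beagle dogs given single oral doses (5, 25 and 50 mg kg–1), with systolic and diastolic blood pressure and heart rate monitored after dosing. Cmax is related to the dog DGAT2 enzymatic IC50, which is the geometric mean of at least three replicates.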

[27] = target: T1, Diacylglycerol O-acyltransferase 1 (Homo sapiens, UniProt O75907); assay: Inhibition of DGAT1 (unknown origin)
T1 sequence (O75907 whole entry): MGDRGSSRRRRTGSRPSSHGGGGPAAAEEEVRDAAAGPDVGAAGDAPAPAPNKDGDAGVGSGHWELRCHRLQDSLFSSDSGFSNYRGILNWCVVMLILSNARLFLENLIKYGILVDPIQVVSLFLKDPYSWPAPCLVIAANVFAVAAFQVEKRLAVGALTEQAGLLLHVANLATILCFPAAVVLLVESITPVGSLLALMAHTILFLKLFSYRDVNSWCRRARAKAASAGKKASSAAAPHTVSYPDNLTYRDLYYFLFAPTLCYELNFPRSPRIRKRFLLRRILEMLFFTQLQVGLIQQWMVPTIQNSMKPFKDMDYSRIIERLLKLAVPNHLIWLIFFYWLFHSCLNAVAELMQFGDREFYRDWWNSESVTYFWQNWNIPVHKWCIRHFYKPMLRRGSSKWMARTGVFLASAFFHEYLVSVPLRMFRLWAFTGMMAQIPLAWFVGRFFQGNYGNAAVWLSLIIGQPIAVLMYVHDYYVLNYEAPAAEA

[28] = test system: Canis familiaris; assay: Toxicity in telemetered beagle dog assessed as increase in diastolic pressure at 25 mg/kg administered via oral gavage measured during 4 hrs of post dosing; assay type: organism-based, Canis lupus familiaris; conditions: in vivo

SMILES: CS(=O)(=O)O.O=C([C@@H]1CCCN(c2ccc3nc(C4(n5cc(Cl)cn5)CC4)[nH]c3n2)C1)N1CCCC1
Activity [1]: Toxic | fCmax [2]: 7.51 µM | Activity [3]: Toxic | Activity [4]: Non-Toxic | MTD at 336 h [5]: 75 mg/kg/day | Activity [6]: Non-Toxic | fAUC [7]: 1190 ng·h/mL | Activity [8]: 98% | fAUC [9]: 22600 ng·h/mL | Activity [10]: Non-Toxic | Activity [11]: 92% | fCmax [12]: 13.9 µM | Activity [13]: >99% | Activity [14]: Toxic | Activity [15]: Toxic

Ratio [18]: 31 | CLH(app) [20]: 12.7 µL/min | bioavailability [21]: 75% | Ratio [24]: 0.61 | fCmax [25]: 3.76 µM | IC50 [27]: > 50 µM
SMILES: C[C@@H](c1nc2ccc(N3CCC[C@@H](C(=O)N4CCCC4)C3)nc2[nH]1)n1cc(Cl)cn1
Activity [16]: 5 mmHg | Activity [17]: 15 bpm | Activity [19]: 65% | Activity [22]: Toxic | inhibition [23]: Dose-dependent effect | Ratio [26]: 110 | Activity [28]: 5 mmHg
